The labels stand for the following.
B1: tRNA (parent)
chain: GUUCCGUUGGCGUAAUGGUAACGCGUCUCCCUCCUAAGGAGAAGACUGCGGGUUCGAGUCCCGUACGGAACG

Variants at the floor of the assay were thinned out.

In the data set the parent is B1. Kind of data set: yeast fitness relative to wild type (ratio to wild type); higher = fitter; tRNA-Arg(CCU), competitive growth, 37 C, YPD. An outline of the steps:
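Start and end populations of a pooled competition were compared by 100-nucleotide paired-end sequencing of gene amplicons. The Saccharomyces cerevisiae strains carried tRNA-Arg(CCU) gene variants at the native genomic locus, synthesised with a 3% per-site mutation rate at 69 sites, and competed in YPD at 37°C for 24 hours in six parallel replicates. Darwinian fitness relative to wild type was based on the change in genotype frequencies. Genotypes required ≥ 100 starting reads, and estimates < 0.5 were set to 0.5.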
As for GUUCCGUUGGCGUAAUGAUAACGCGUCUCCCUCUUAAGGGGAAGACCGCGGGUUCGAGUCCCGUACGGAACG [G18A C34U A40G U47C], the yeast fitness is at most 0.5.

As to GUUCCGUUGGCGUAAUGAUAACGCGUCUCCCUCCUAAGGAGAAGACUGCGCGUUCGAGUCCCGUGCGGAACG [G18A G51C A65G], the yeast fitness is at most 0.5.

For GUUCCGUUGGCGUAAUGAUAACGCGUCUCCCUCCUAAGGAGAAGACUGCGGGUUCGAGCCCCGUACGGGACG [G18A U59C A69G], the yeast fitness was at most 0.5.

In the case of GUUCCGUUGGCGUAAUGACAACGCGUGUCCCUCCUAAGGAGAAGACUGCGGGUUCGAGUCACGGAUGGAACG [G18A U19C C27G C61A U64G C66U], the yeast fitness was at most 0.5.

GUUCCGUUGGCGUAAUGAUAACGCGUCUCCCUCCUAAGGAGAACACUGCGGGUUCGAGUCCCGUUCGGAACG [G18A G44C A65U]: the yeast fitness came out at 0.537.

With GUUCCGUUGGCGUAAUGAUAACGCGUCUCCCUCCUAAGGAGAAGACAGCGGGUUCGAGUCCCGUACGGAACG [G18A U47A], the yeast fitness is 0.824.

For the variant GUUCCGUUGGCGUAAUGCUAGCGCGUCUCCCUCCUAAGGAGAAGACUGCGGGUUCAAGUCCCGUACGGAACG [G18C A21G G56A], the yeast fitness turned out to be 0.575.

Turning to GUUCCGUUGGCGUAAUGAUAACGCGUCUCCCUCCUAAGGAGAAGACUGCGGGUUCGAGUCCAGUACGGAACG [G18A C62A], the yeast fitness was determined as 0.513.

Take GUUCCGUUGGCGUAAUGAUAACGCCUCUCCCUCCUAAGGAGAUGACUGCGGGUUCGAGACCCAUACGGAACG [G18A G25C A43U U59A G63A]: the yeast fitness is at most 0.5.

For GUUCCGUUGGCGUAAUGAUAACGCGUCUCCCUCCUAAGGAGAAGACUGUGGGUCCGAGUCCCGUACGGAACG [G18A C49U U54C], the yeast fitness amounted to 0.539.

On to GUUCCGUUGGCGUAAUGAUAACGCAUCUGCCUCAUAAGGAGAAGACUGCGGGUUCGAGUCCCCUACGGAACG [G18A G25A C29G C34A G63C], for which the yeast fitness was at most 0.5.

Turning to GUUCCGUUGGCGUAAUGAUAACGCGUCUCCCUCCUAAGGACGAGACUGCGGGUACGAGUCCCGUACGGAACG [G18A G41C A42G U54A], the yeast fitness was at most 0.5.

As for GUUCCGUUGGCGUAAUGAUAACGCGUCUCCCUCCUAAGGAGAAGACUGCGGGUUGGAGUCCCGUACGGAACG [G18A C55G], the yeast fitness came out at 0.554.

In the case of GUUCCGUUGGCGUAAUGAUAACGCGUCUCCCUCCUAAGGAGAAGACUGCGGGUUUGAGUCCCGUACGGAACG [G18A C55U], the yeast fitness was determined as 0.554.

GUUCCGUUGGCGUAAUGAAAACGCGUCUCCCUCCUAAGGAGAAGACUGCGGGUUCGAGUCCCGUACGGAUCG [G18A U19A A70U]: the yeast fitness is 0.657.

As for GUUCCGUUGGCGUAAUGAUAACGCGUCUCCCUCUUAAGGAGAAGACUGCGGGUUCGAGUUCCGUACGGAACG [G18A C34U C60U], the yeast fitness is at most 0.5.

Regarding GUUCCGUUGGCGUAAUGAUAACGCGUCUCCCUCCUAAGGAGAAGAAUGCGGGUUCGAGUCCCCUACGGAACG [G18A C46A G63C], the yeast fitness came out at 0.604.

In the case of GUUCCGUUGGCGUAAUGAUAACGCGUCUCCCUCCUAAGGAGAAGACUGCGGGUUCGAGUCCGGUACGCAACG [G18A C62G G68C], the yeast fitness is at most 0.5.

Consider GUUCCGUUGGCGUAAUGAUAACGCGUCUCCCUCCUAAGGAGAAGACUGCGGGUUCGAGUCCGGUACGUAACG [G18A C62G G68U], for which the yeast fitness is at most 0.5.

In the case of GUUCCGUUGGCGUAAUGAUAACGCGUCUCCCUCCUAAGGAGAAGAUUGUGGGUUCGAGCCCCGUACGAAACG [G18A C46U C49U U59C G68A], the yeast fitness was at most 0.5.

Take GUUCCGUUGGCGUAAUGCUGACGCGUCUACCUCCUAAGGAGAAGACUGUGGGUUCGAGUCCCGUACGGUACG [G18C A20G C29A C49U A69U]: the yeast fitness is at most 0.5.

Consider GUUCCGUUGGCGUAAUGAUAACGCGUCUCCCUCCUAAGGAGAAGAUUGCUGGUUCGAGUGCCGUACGGAGCG [G18A C46U G50U C60G A70G], for which the yeast fitness is at most 0.5.

In the case of GUUCCGUUGGCGUAAUGAUAACGCGUCUCCCUCCCAAGGAGAAGACCGCCGGUUCGAGUCCCGUACGGAACG [G18A U35C U47C G50C], the yeast fitness was at most 0.5.

Take GUUCCGUUGGCGUAAUGAUAACACGUCUCCCUCCUAAGGAGACGACUGCGGGUUCGAGACCCGUACGGAACG [G18A G23A A43C U59A]: the yeast fitness was at most 0.5.

Take GUUCCGUUGGCGUAAUGAUAACGCGUCUCCCUCCUAAGGAGAAGAAUGCGGGUUCGAGUCCCGUACGGAACG [G18A C46A]: the yeast fitness was 0.692.

Turning to GUUCCGUUGGCGUAAUGAUAACGCGUCUCCCUCCUAAGGAGAAGAGUGCGGGUUCGAGUCCCGUACGGAACG [G18A C46G], the yeast fitness came out at 0.749.

In the case of GUUCCGUUGGCGUAAUGAUAACGCGUCUCCCUCCUAAGGAGAAGAUUGCGGGUUCGAGUCCCGUACGGAACG [G18A C46U], the yeast fitness came out at 0.749.

For GUUCCGUUGGCGUAAUGAUAACGCGAUUCCCUCCUAAGGAGAAGACUGUGGGUUCGAAUCCCGUACGGAACG [G18A U26A C27U C49U G58A], the yeast fitness was at most 0.5.

For GUUCCGUUGGCGUAAUGCUUACGCGUCUCCCUCCUAAGGAGAAGACUGCGGGCUCGAGUCCCGUACGGUACG [G18C A20U U53C A69U], the yeast fitness was at most 0.5.

On to GUUCCGUUGGCGUAAUGCUACCGCGUUUCCCUCCUAUGGAGAAGACUGCGGGUUCGAGUCCCGUACGGAACG [G18C A21C C27U A37U], for which the yeast fitness is at most 0.5.

For the variant GUUCCGUUGGCGUAAUGAUAACGCCUCUCGCUCCUAAGGAUAAGACUGCGGGUUCGUGUCCCGUACGGAACG [G18A G25C C30G G41U A57U], the yeast fitness was at most 0.5.

GUUCCGUUGGCGUAAUGAUAACGCGUCUCCCUCCUAAGGAGAAAACUGCGGGUUCGAGUCCCGUACGGAACG [G18A G44A]: the yeast fitness was 0.637.

Take GUUCCGUUGGCGUAAUGAUAACGCGUCUCCCUCCUAAGGAGAACACUGCGGGUUCGAGUCCCGUACGGAACG [G18A G44C]: the yeast fitness was determined as 0.767.

Take GUUCCGUUGGCGUAAUGAUAACGCGUCUCCCGCCUAAGGAGAAGACUGCGGGUUCGAGUCCCGUACGGGACG [G18A U32G A69G]: the yeast fitness is at most 0.5.

Regarding GUUCCGUUGGCGUAAUGAUAACGCCUCUCCCUCCUAAGGAGAUGACUGCGGGUUCGAGUCCCGUACGGCACG [G18A G25C A43U A69C], the yeast fitness is at most 0.5.

For GUUCCGUUGGCGUAAUGCUGACGCGUCUCACUCCUAAGGAGAAGACUGCGGGUUCGAGUCCCGUACGGAACG [G18C A20G C30A], the yeast fitness was at most 0.5.

On to GUUCCGUUGGCGUAAUGAAAACGCGUUUCCCUCCUAAGGAGAAGACUGCGGGUUCGAGUCCCGUACGGAACG [G18A U19A C27U], for which the yeast fitness came out at 0.707.
